Source: PubChem
Shown are actives, neighbours in structure and some others; about 0.75% of the full set was active somewhere.
Rad51 HR inh: blocks human Rad51 in homologous recombination; 200,000 tested, 0.085% active; hRad51 DNA strand exchange, fluorescence dequenching; AID 1385; Q06609; inhibition, % at 10 µM;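 active means inhibition above 40% at the single screening dose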
Target sequence (Q06609 whole entry, looked up): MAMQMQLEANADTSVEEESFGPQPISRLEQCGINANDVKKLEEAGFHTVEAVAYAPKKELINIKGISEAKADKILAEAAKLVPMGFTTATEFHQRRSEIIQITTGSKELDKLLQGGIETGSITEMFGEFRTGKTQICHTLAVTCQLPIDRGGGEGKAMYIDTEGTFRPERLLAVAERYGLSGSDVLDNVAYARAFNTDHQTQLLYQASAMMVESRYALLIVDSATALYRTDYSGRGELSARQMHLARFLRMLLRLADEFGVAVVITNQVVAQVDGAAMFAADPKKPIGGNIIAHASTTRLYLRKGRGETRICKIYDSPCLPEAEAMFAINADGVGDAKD
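Assay system: Human Rad51 nucleoprotein filaments preassembled on unlabelled ssDNA | Reagent: Donor/quencher-labelled 47-bp dsDNA substrate | Doses: One concentration, 10 µM final | Times: 37 °C 15-min filament assembly, 30-min compound preincubation, 15-min exchange | Technique: Fluorescein emission 520 nm, excitation 485 nm | Benchmarks: Plate control and blank wells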
NCF1 inh: p47phox (human) inhibition | P14598 | p47phox/p22phox peptide binding, fluorescence polarization, 2 h | inhibition, % at 24.7 µM | 220,000 tested, 0.53% active | AID 1274;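 active means inhibition above about 30%, limit read from the data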
MDM2 E3 inh: blocks human Mdm2 ubiquitin ligase activity; cell-based MDM2 ubiquitination luciferase reporter, 2 h; 0 = plate control, 100 = twice control, blank-subtracted; signal enhancement, % at 5 µM; 210,000 tested, 0.11% active;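 active means signal enhancement of 30% or more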;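 further: luminescence tracks abundance of the self-degrading MDM2-luciferase fusion protein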
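system = mammalian cells stably expressing self-ubiquitinating, self-degrading MDM2 E3–luciferase fusion | quantity = 2000 cells per well seeded | incubation = 4 h cell settling then 2 h compound exposure, 37 °C | signal = SteadyLite luminescence, 15 min reagent step | benchmarks = plate control and blank wells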
Tb hexokinase: T. brucei hexokinase 1 inhibition | inhibition, % at 10 µM | 220,000 tested, 0.11% active | recombinant TbHK1, G6PDH-coupled NADH A340 | AID 1430;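 active means inhibition of 50% or more in the single-dose primary screen; inactive means inhibition below 50%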
Of the large screens only hits and unclear results are named; the others gave an inactive call; ! = not active in a repeat.

Cn1c2ccccc2c(=O)c2c(=O)n(Cc3ccco3)c(-c3ccc(C(C)(C)C)cc3)nc21	none
CCOc1cc(CNCCc2ccc(S(N)(=O)=O)cc2)ccc1OCc1ccccc1	none
CCN1C(c2ccccc2)=C(c2ccccc2)S/C1=C/C=C1\SC(=S)N(C)C1=O	NCF1 inh 42 (no result: Rad51 HR inh)
O=C(NCC1CCCO1)C1CCCCN1S(=O)(=O)c1ccc(F)cc1 (stereo not drawn)	NCF1 inh 36
Cc1cc(NS(=O)(=O)c2ccc(Cl)cc2)nn1CC(=O)NCc1ccco1	NCF1 inh 55
COc1ccc(C2C(=O)c3ccccc3C2=O)c(OC)c1	Rad51 HR inh 100
CCOC(=O)NC1=NCC(C)S1 (stereo not drawn)	none
COc1ccc(O)c(N)c1	NCF1 inh 43
CCCN(CCC)S(=O)(=O)c1cccc(C(=O)Nc2ccc3c(c2)OCO3)c1	NCF1 inh 165 (no result: Rad51 HR inh)
CCOc1ccc(-n2c(SCC(=O)Nc3ccc(Br)cc3)nc3n[nH]c(C)c3c2=N)cc1	NCF1 inh 41
CC(=O)Nc1ccc(C(=O)OCC(=O)NC2CCCCCCC2)cc1	none
CCOC(=O)N1CCN(CC(=O)c2ccc3c(c2)CCN3C(C)=O)CC1	NCF1 inh 49
O=C(Nc1ccccc1)C1=C(c2ccccc2)S(=O)(=O)CCS1(=O)=O	Rad51 HR inh 42
CN(CCCC[C@H](CNCc1ccc(-c2ccccc2)cc1)N1C[C@H](c2ccccc2)N(CCc2ccc(Cl)c(Cl)c2)C(=O)C1=O)Cc1ccc(-c2ccccc2)cc1	NCF1 inh 51
c1ccc(-c2nccc(-c3ccc4c(c3)OCO4)n2)cc1	none
O=C1C(Nc2ccc(O)cc2)=C/C(=N/S(=O)(=O)c2cccs2)c2ccccc21	NCF1 inh 31 (no result: Rad51 HR inh)
CC1CC(C)(C)NC(=S)N1CCCC(=O)N1CCN(c2ccc(F)cc2)CC1 (stereo not drawn)	none
Cc1ccc(-c2nnc(Oc3ccc(NC(=O)c4ccccc4)cc3)c3ccccc23)cc1	NCF1 inh 43
CS(=O)(=O)N(CC(=O)NC1CCCCC1)Cc1ccc(F)cc1	none (no result: Rad51 HR inh)
CN(C)CC(=O)c1ccc(-c2ccccc2)cc1	NCF1 inh 44
COc1ccc(N2CCN(C(=O)CN(C3CCCCC3)S(C)(=O)=O)CC2)cc1	none
CCCCC(=O)/C=C/n1c(=S)oc2ccccc21	MDM2 E3 inh 69
CCOC(=O)CN1C(=O)N[C@@H](c2ccccc2)[C@H](C(C)=O)[C@H]1C	none (no result: NCF1 inh, MDM2 E3 inh, Tb hexokinase)
CC#CCN(CC#CC)S(=O)(=O)c1ccc(S(=O)(=O)N2CCOCC2)cc1	NCF1 inh 194
O=C(Nc1ccc2c(c1)C(=O)OC2)c1ccc(F)cc1F	none
Cc1cc2ccccn2c1C(=O)Nc1cccc(Cl)c1	none
Cc1cc(NC(=O)c2cccc(Oc3ccccc3)c2)n[nH]1	none
Nc1cc([N+](=O)[O-])ccc1O	none
Cn1nc(-c2ccccc2)c(CSc2ccccc2)c1Cl	NCF1 inh 139
CC(=O)Nc1ccc(NC(=O)CSc2nnc3ccc(-c4ccc(F)cc4)nn23)cc1	none
OCC1(CO)COC2(CCCC2)N1	NCF1 inh 62!
Cn1ccnc1C(O)(c1ccccc1)c1nccn1C	NCF1 inh 48
Cc1onc(-c2ccccc2)c1CNC(=O)C1COc2ccccc2O1 (stereo not drawn)	none
COCCn1c(SCc2cc(=O)n3cc(C)ccc3n2)nc2ccccc2c1=O	none
COc1ccc(SN=C2C(C)=CC(=O)C=C2C)cc1	NCF1 inh 38
O=[N+]([O-])c1cc(S(=O)(=O)N2CCOCC2)ccc1N1CCCC1	none
CN1CCN(CC(=O)N2CCn3c4c(c5cc(C6CCCCC6)ccc53)CCCC42)CC1 (stereo not drawn)	NCF1 inh 31
COc1ccc(-n2c(SCC(=O)N3CCc4ccccc43)nnc2-c2c[nH]c3ccccc23)cc1	NCF1 inh 52 (no result: Rad51 HR inh, MDM2 E3 inh)
COc1ccc(NS(=O)(=O)c2ccc(N3CCOCC3)c(NC(=O)c3cccc(F)c3)c2)cc1	NCF1 inh 50 (no result: Rad51 HR inh)
O=C(NCc1cccs1)c1nc(-c2cccs2)no1	Rad51 HR inh 41
COC(=O)c1cc(Br)c(=O)n(-c2ccc(F)cc2)c1	NCF1 inh 31
CC(=O)Nc1cccc(/C(C)=N/NC(=O)c2ccc(CN3CCOCC3)cc2)c1	none
COc1ccc(-c2ccc(-c3nc4c(c(=O)[nH]c(=O)n4Cc4ccccc4)n3C)o2)c([N+](=O)[O-])c1	NCF1 inh 55
Cc1ccc(NS(=O)(=O)c2cc([N+](=O)[O-])ccc2N/N=C/c2sc(N3CCOCC3)nc2-c2ccccc2)c(C)c1	none
COC(=O)C[C@H]1c2cc(F)ccc2S(=O)(=O)N1c1ccc(N(C)C)cc1	none (no result: NCF1 inh, MDM2 E3 inh, Tb hexokinase)
O=C(CSc1nnc(C2COc3ccccc3O2)o1)NC1CCCCC1 (stereo not drawn)	none
C#CC1(NC(=O)NC(C)C)CCCCC1	none
COC(=O)COc1ccc(S(=O)(=O)NCCC2=CCCCC2)cc1	none
Cc1nc2cc(C(=O)O)ccc2n1-c1ccccc1	none
CCOC(=O)Cn1c(=O)oc2cc(S(=O)(=O)NCCc3ccc(OCC)c(OCC)c3)ccc21	NCF1 inh 103
COc1cc(NC(=O)c2cc(C)on2)cc(C(=O)Nc2cccc(C(F)(F)F)c2)c1	NCF1 inh 43
O=C(Nc1cccnc1)c1cc(F)cc(F)c1	none
CCOc1ccc2nc(N3C(=O)CNC3=S)sc2c1	none
CCN1C(c2ccccc2)=C(c2ccccc2)S/C1=C\C=C1/SC(=S)N(C)C1=O	none (no result: NCF1 inh, MDM2 E3 inh)
O=C(O)C1CCN(c2ccc(S(=O)(=O)N3CCOCC3)cc2[N+](=O)[O-])CC1	NCF1 inh 69
CCOc1cc(CNCCc2ccc(S(N)(=O)=O)cc2)cc(Cl)c1OCc1ccccc1	NCF1 inh 79
CCOC(=O)CSc1nnc(NC(=O)c2cc([N+](=O)[O-])cc([N+](=O)[O-])c2)s1	NCF1 inh 36
O=C(Nc1cccc(C(F)(F)F)c1)c1cc(S(=O)(=O)N2CCCCC2)ccc1N1CCOCC1	MDM2 E3 inh 38
CC(=O)C1C(c2ccc(O)cc2)NC(=O)NC1(O)C(F)(F)F (stereo not drawn)	none
CCN1C(=O)/C(=C/c2nc3ccccc3c(=O)[nH]2)c2ccccc21	NCF1 inh 39
Cc1ccc(Cl)cc1NC(=O)N(C)CCO	none
O=C(CCS(=O)(=O)c1ccc(Br)cc1)Nc1cc(F)ccc1F	none
O=C(CSc1nnc(C2COc3ccccc3O2)o1)Nc1nccs1 (stereo not drawn)	NCF1 inh 37
O=S(=O)(c1ccc(N2CCOCC2)cc1)N1CCOCC1	none
Cc1ccccc1NC(=O)Cn1c(O)c(N=NC(=O)c2ccccc2O)c2ccccc21	NCF1 inh 50
COC(=O)COc1ccc(S(=O)(=O)NCCC2=CCCCC2)cc1C	Rad51 HR inh 45
CCn1c(-c2ccccc2O)n[nH]c1=S	NCF1 inh 33
CN(CC(=O)O/N=C(\N)c1cccc([N+](=O)[O-])c1)S(=O)(=O)c1ccccc1	none
COc1cc(NC(=O)Cc2cccs2)c(C(=O)O)cc1OC	none
CCN1CCN(C2=C(Cl)C(=O)N(Cc3ccccc3)C2=O)CC1	none
